Measured values: publication PMC12495087 (ESMO Open, 2025)

Key:
[1] = tested on: advanced solid tumors with RET gene alteration; test: phase I study: tumor response per RECIST v.1.1, evaluable analysis set; format: in vivo, human
Summary of the method: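 Investigator assessed response by RECIST v1.1. Drug was taken orally once daily in 28-day cycles, 10–150 mg in part A escalation and 75 mg in part B expansion, until progression. ORR and DCR summarised with two-sided 95% exact CIs. Duration of response and other time-to-event endpoints estimated by Kaplan–Meier.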

[2] = tested on: RET-mutant MTC; test: phase I study: tumor response per RECIST v.1.1, MTC; format: in vivo, human
[3] = tested on: RET G810; details: cited from earlier work
[4] = tested on: RET-fusion-positive NSCLC; test: phase I study: tumor response per RECIST v.1.1, NSCLC; format: in vivo, human
[5] = tested on: vascular endothelial growth factor receptor 2; details: cited from earlier work
[6] = molecular target: RET; details: read-out: kd, potency against RET; cited from earlier work
[7] = tested on: tumors with cfDNA-detected RET alterations; test: clinical outcome by cfDNA RET alteration; format: in vivo, human
Summary of the method: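 Adults with advanced RET-altered solid tumours took oral drug once daily in 28-day cycles (10–150 mg dose escalation; expansion at recommended phase II dose). RET status came from plasma cfDNA drawn at screening (within 28 days pre-dose), cycle 1 day 15 (±2 days) and cycle 2 day 1. Investigator assessed response by RECIST v1.1 in patients with evaluable response and tumour-size change. ORR/DCR given with two-sided 95% exact CIs.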

[8] = tested on: tumors with local RET results; test: clinical outcome by local RET result; format: in vivo, human
Summary of the method: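 RET alteration was confirmed locally by DNA- or RNA-based assays of tumour tissue or blood. Patients took oral drug once daily in 28-day cycles (10–150 mg escalation; expansion at recommended phase II dose). Investigator assessed response by RECIST v1.1 in patients with evaluable overall response and percent tumour-size change from baseline. ORR and DCR summarised with two-sided 95% exact CIs.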

[9] = phase I study: plasma pharmacokinetics; format: in vivo, human
[10] = 58 patients with cfDNA RET alterations
[11] = cfDNA RET alteration total, n = 58

## COc1cc2cc(-c3ccc(CC(=O)Nc4cc(C(C)(C)C(F)(F)F)no4)cn3)cnc2cc1OC [BOS172738]
[1]; 100 mg dose, part A
  objective DCR (ODCR): 93%
[1]; all confirmed responders
  median time to response: 1.79 months
[1]; one patient with brain metastases, first post-baseline scan
  reduction in brain target lesions: 43%
[1]; overall, evaluable analysis set
  median PFS: 7.16 months
[1]; parts A and B total, N=101
  BOR: CR: No patients
[1]; patients with brain metastases
  intracranial activity: intracranial activity was also observed
[2]; MTC
  median PFS: 12.75 months
[2]; confirmed responders with MTC
  median DoR: 19.15 months
[3]
  activity against RET G810 resistance: able to overcome RET G810 resistance
[4]; NSCLC
  median PFS: 6.18 months
[4]; confirmed responders with NSCLC
  median DoR: 10.17 months
[5]
  specificity to RET compared with vascular endothelial growth factor receptor 2: > 300 fold
[6]
  Kd: ≤ 1 nM
[7]; [10]
  partial responses as best response: 29%
  progressive disease as best response: 28%
  stable disease as best response: 43%
[7]; [11]
  BOR: PD: 16 (28) n (%)
  BOR: PR: 17 (29) n (%)
  BOR: SD: 25 (43) n (%)
  DCR (PR + SD): 42 (72) n (%)
  ORR: 17 (29) n (%)
[7]; cfDNA RET fusions + SNV, n = 2
  BOR: PD: 1 (50) n (%)
  BOR: PR: 1 (50) n (%)
  BOR: SD: 0 n (%)
  DCR (PR + SD): 1 (50) n (%)
  ORR: 1 (50) n (%)
[7]; cfDNA RET fusions, n = 37
  BOR: PD: 6 (16) n (%)
  BOR: PR: 12 (32) n (%)
  BOR: SD: 19 (51) n (%)
  DCR (PR + SD): 31 (84) n (%)
  ORR: 12 (32) n (%)
[7]; cfDNA SNV, n = 19
  BOR: PD: 9 (47) n (%)
  BOR: PR: 4 (21) n (%)
  BOR: SD: 6 (32) n (%)
  DCR (PR + SD): 10 (53) n (%)
  ORR: 4 (21) n (%)
[8]; local Indel, n = 6
  BOR: PD: 1 (17) n (%)
  BOR: PR: 1 (17) n (%)
  BOR: SD: 4 (67) n (%)
  DCR (PR + SD): 5 (83) n (%)
  ORR: 1 (17) n (%)
[8]; local RET fusions, n = 57
  BOR: PD: 10 (18) n (%)
  BOR: PR: 21 (37) n (%)
  BOR: SD: 26 (46) n (%)
  DCR (PR + SD): 47 (82) n (%)
  ORR: 21 (37) n (%)
[8]; local RET total, n = 93
  BOR: PD: 20 (22) n (%)
  BOR: PR: 28 (30) n (%)
  BOR: SD: 45 (48) n (%)
  DCR (PR + SD): 73 (78) n (%)
  ORR: 28 (30) n (%)
[8]; local SNV, n = 30
  BOR: PD: 9 (30) n (%)
  BOR: PR: 6 (20) n (%)
  BOR: SD: 15 (50) n (%)
  DCR (PR + SD): 21 (70) n (%)
  ORR: 6 (20) n (%)
[9]; after dosing, cycle 1 day 1 and day 15
  plasma concentrations remained quantifiable through: ≥ 24 h
[9]; human, plasma, oral
  half-life: 41.9 to 84.1 h
[9]; human, plasma, oral, cycle 1 day 1, range across all dose levels
  Tmax: 3 to 10 h
[9]; human, plasma, oral, cycle 1 day 15, range across dose levels
  Tmax: 1 to 3.1 h
[9]; most treatment groups, based on mean trough concentration and effective t½
  steady state reached by: ≤ 15 days
